Test results as given in ChEMBL document CHEMBL1142240, “Lissoclibadins 4-7, polysulfur aromatic alkaloids from the Indonesian ascidian Lissoclinum cf. badium” (J Nat Prod, 2007).
Active and inactive are the calls of the source. The calls are words filed in the database; no cut-off is given here.

Experiments:
[1] = system: Escherichia coli; test: Antimicrobial activity against Escherichia coli IAM 12119T at 50 ug/disk; format: functional; details: read-out: IZ
[2] = system: Mucor hiemalis; test: Antimicrobial activity against Mucor hiemalis IAM 6088 at 50 ug/disk; format: functional; details: for zone of inhibition at 50 µg/disc: read-out: IZ
[3] = system: Saccharomyces cerevisiae; test: Antimicrobial activity against Saccharomyces cerevisiae IAM 1438T at 50 ug/disk; format: functional; details: read-out: IZ
[4] = system: Mucor hiemalis; test: Antimicrobial activity against Mucor hiemalis IAM 6088 at 20 ug/disk; format: functional; details: read-out: IZ
[5] = Inhibition of colony formation in Chinese hamster V79 cells; format: functional, cell-based; details: Cricetulus griseus
Summary of the method: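 Compound added in DMSO at 0.01–10 μM, then 4 further days of incubation. Colonies counted; relative plating efficiency taken as colony number in sample dish over control dish; EC50 derived.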

[6] = system: Escherichia coli; test: Antimicrobial activity against Escherichia coli IAM 12119T at 20 ug/disk; format: functional; details: read-out: IZ
[7] = system: Staphylococcus aureus; test: Antimicrobial activity against Staphylococcus aureus IAM 12544T at 50 ug/disk; format: functional; details: read-out: IZ
[8] = system: Saccharomyces cerevisiae; test: Antimicrobial activity against Saccharomyces cerevisiae IAM 1438T at 20 ug/disk; format: functional; details: read-out: IZ
[9] = system: Staphylococcus aureus; test: Antimicrobial activity against Staphylococcus aureus IAM 12544T at 20 ug/disk; format: functional; details: read-out: IZ

Q: Which zone of inhibition at 50 µg/disc [1] does the source give for `COc1c(OC)c2c(c(CCN(C)C)c1SC)SSS2` here?
A: 17.8 mm

Q: And the zone of inhibition at 50 µg/disc [2]?
A: 23 mm

Q: What about the zone of inhibition at 50 µg/disc [3] of the same compound?
A: 11.8 mm

Q: What about the zone of inhibition at 20 µg/disc [4] of the same compound?
A: 17.4 mm

Q: And the EC50 [5]?
A: 190 nM

Q: What about the zone of inhibition at 20 µg/disc [6] of the same compound?
A: 14.4 mm

Q: What about the zone of inhibition at 50 µg/disc [7] of the same compound?
A: 10.3 mm

Q: Which zone of inhibition at 50 µg/disc [1] does the source give for `COc1c(OC)c2c(c(CCN(C)C)c1SC)SSSSS2` here?
A: 17.1 mm

Q: And the zone of inhibition at 20 µg/disc [8]?
A: 10.5 mm

Q: And the zone of inhibition at 50 µg/disc [2]?
A: 26.2 mm

Q: And the zone of inhibition at 50 µg/disc [3]?
A: 15.2 mm

Q: And the zone of inhibition at 20 µg/disc [4]?
A: 19.6 mm

Q: And the EC50 [5]?
A: 150 nM

Q: What about the zone of inhibition at 20 µg/disc [6] of the same compound?
A: 13.1 mm

Q: And the zone of inhibition at 50 µg/disc [7]?
A: 14.2 mm

Q: For `COc1c(OC)c2c(c(CCN(C)C)c1SC)SSc1c(CCN(C)C)c(SC)c(OC)c(OC)c1Sc1c(OC)c(OC)c(SC)c(CCN(C)C)c1S2` [LISSOCLIBADIN 1], which EC50 [5] is on record?
A: 200 nM

Q: With `COc1c(SC)c(CCN(C)C)c2sc3c(OC)c(OC)c(SC)c(CCN(C)C)c3ssc2c1OC` [LISSOCLIBADIN 2] as the compound, how does the zone of inhibition at 50 µg/disc [2] read?
A: 13.8 mm

Q: What about the EC50 [5] of the same compound?
A: 80 nM

Q: Which EC50 [5] does the source give for `COc1c(OC)c2c(c(CCN(C)C)c1SC)Sc1c(OC)c(OC)c(SC)c(CCN(C)C)c1S2` [LISSOCLIBADIN 3] here?
A: 340 nM

Q: Which zone of inhibition at 50 µg/disc [1] does the source give for `COc1cc(CCN(C)C)c2sc3c(O)c(OC)cc(CCN(C)C)c3ssc2c1O` [LISSOCLIBADIN 4] here?
A: 15.7 mm

Q: What about the Activity [2] of the same compound?
A: inactive

Q: And the zone of inhibition at 20 µg/disc [9]?
A: 10.8 mm

Q: What about the EC50 [5] of the same compound?
A: 710 nM

Q: And the zone of inhibition at 50 µg/disc [7]?
A: 13.1 mm

Q: With `COc1cc(CCN(C)C)c2sc3c(OC)c(OC)c(SC)c(CCN(C)C)c3ssc2c1O` [LISSOCLIBADIN 5] as the compound, how does the zone of inhibition at 50 µg/disc [1] read?
A: 11.6 mm

Q: What about the zone of inhibition at 50 µg/disc [3] of the same compound?
A: 6.2 mm

Q: What about the zone of inhibition at 20 µg/disc [9] of the same compound?
A: 9 mm

Q: What about the EC50 [5] of the same compound?
A: 60 nM

Q: And the zone of inhibition at 50 µg/disc [7]?
A: 15.8 mm

Q: With `COc1cc(CCN(C)C)c2c(c1O)Sc1c(CCN(C)C)c(SC)c(OC)c(OC)c1S2` [LISSOCLIBADIN 6] as the compound, how does the zone of inhibition at 50 µg/disc [1] read?
A: 10.8 mm

Q: And the zone of inhibition at 50 µg/disc [3]?
A: 7.8 mm

Q: What about the zone of inhibition at 20 µg/disc [9] of the same compound?
A: 10 mm

Q: And the EC50 [5]?
A: 60 nM

Q: What about the zone of inhibition at 50 µg/disc [7] of the same compound?
A: 13.8 mm

Q: Which zone of inhibition at 50 µg/disc [1] does the source give for `COc1cc(CCN(C)C)c2c(c1O)SSc1c(CCN(C)C)cc(OC)c(O)c1SS2` [LISSOCLIBADIN 7] here?
A: 9.9 mm

Q: What about the zone of inhibition at 50 µg/disc [3] of the same compound?
A: 16.8 mm

Q: And the zone of inhibition at 20 µg/disc [9]?
A: 9.4 mm

Q: And the EC50 [5]?
A: 170 nM

Q: What about the zone of inhibition at 50 µg/disc [7] of the same compound?
A: 13.1 mm

Q: Which EC50 [5] does the source give for `COc1c(OC)c2c(c(CCN(C)C)c1SC)Sc1c(CCN(C)C)c(SC)c(OC)c(OC)c1S2` [LISSOCLINOTOXIN E] here?
A: 270 nM

Q: Which zone of inhibition at 50 µg/disc [2] does the source give for `COc1c(SC)c(CCN(C)C)c2sc3c(CCN(C)C)c(SC)c(OC)c(OC)c3ssc2c1OC` [LISSOCLINOTOXIN F] here?
A: 18 mm

Q: And the zone of inhibition at 20 µg/disc [4]?
A: 10.5 mm

Q: And the EC50 [5]?
A: 280 nM
